Calls of active or inactive are those of the source. The rule behind the calls is not given here.
Experiments:
[1] = test system: Rattus norvegicus; assay: In vivo changes in different brain area levels of 5-HTP in reserpinized rat corpus striatum.; format: functional
Outline: (§1)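 Male Sprague-Dawley rats (200-300 g) pretreated with reserpine 5 mg/kg sc 18 h before. Injection volume 5 mL/kg at neutral pH. Brain-region 5-HTP measured by HPLC with electrochemical detection. Dose-response curves used four to six doses, n = 4.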

[2] = test system: Rattus norvegicus; assay: The compound was tested in vivo for biochemical effect against the changes in different brain area levels of DOPA in reserpinized rat corpus striatum at dose 50 uM/kg; Inactive; format: functional, organism-based
Outline: (§2)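 Male Sprague-Dawley rats (200-300 g) pretreated with reserpine 5 mg/kg sc 18 h before. Injection volume 5 mL/kg, test solutions at neutral pH. DOPA and 5-HTP in limbic system, striatum and hemispheres measured by HPLC with electrochemical detection. Dose-response curves from four to six dose levels (n = 4) per brain area.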

[3] = test system: Rattus norvegicus; assay: The compound was tested in vivo for biochemical effect against the changes in different brain area levels of DOPA in reserpinized rat limbic system at does 50 uM/kg; Inactive; format: functional, organism-based; outline: as §2
[4] = test system: Rattus norvegicus; assay: In vivo changes in different brain area levels of 5-HTP in reserpinized rat limbic system.; format: functional; outline: as §1
[5] = test system: Rattus norvegicus; assay: In vivo for biochemical effect against brain area levels of 5-HTP in reserpinized rat hemispheres (mainly cortex).; format: functional; outline: as §2
[6] = molecular target: D(2) dopamine receptor (Rattus norvegicus, UniProt P61169); assay: In vitro binding affinity against cloned mammalian Dopamine receptor D2 expressed in CHO cells using [3H]U-86170 as radioligand; format: cell-based
Outline: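 Membranes from CHO cells (20-60 μg protein) in 20 mM HEPES, 10 mM MgSO4, pH 7.4. Nonspecific binding defined with excess haloperidol. 11 concentrations, each in duplicate. Incubated 1 h at room temperature, then filtered and counted. IC50 from a one-site competition fit, converted to Ki by Cheng-Prusoff.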

[7] = test system: Rattus norvegicus; assay: (§3) The compound was tested in vivo for biochemical effect against the changes in different brain area levels of DOPA in reserpinized rat hemispheres (mainly cortex)at does 50 uM/kg; Inactive; format: functional, organism-based; outline: as §2
[8] = test system: Rattus norvegicus; assay: The compound was tested in vivo for biochemical effect against the changes in different brain area levels of DOPA in reserpinized rat limbic system; Inactive; format: functional, organism-based
[9] = test system: Rattus norvegicus; assay: The compound was tested in vivo for biochemical effect against the changes in different brain area levels of 5-HTP in reserpinized rat corpus striatum at does 50 uM/kg; Partial effect; format: functional, organism-based
[10] = test system: Rattus norvegicus; assay: The compound was tested in vivo for biochemical effect against the changes in different brain area levels of 5-HTP in reserpinized rat limbic system at dose 50 uM/kg; Partial effect; format: functional, organism-based
[11] = test system: Rattus norvegicus; assay: as §3; format: functional, organism-based; remark: listed apart in the source
[12] = test system: Rattus norvegicus; assay: The compound was tested in vivo for biochemical effect against the changes in different brain area levels of DOPA in reserpinized rat corpus striatum at does 50 uM/kg; Inactive; format: functional, organism-based
[13] = test system: Rattus norvegicus; assay: The compound was tested in vivo for biochemical effect against the changes in different brain area levels of 5-HTP in reserpinized rat hemispheres (mainly cortex)at does 50 uM/kg; Partial effect; format: functional, organism-based
[14] = test system: Rattus norvegicus; assay: The compound was tested in vivo for biochemical effect against the changes in different brain area levels of DOPA in reserpinized rat hemispheres (mainly cortex) at dose 12.5 uM/kg; Inactive; format: functional, organism-based; outline: as §2
[15] = molecular target: D(3) dopamine receptor (Rattus norvegicus, UniProt P19020); assay: In vitro binding affinity against cloned mammalian Dopamine receptor D3 expressed in CHO cells by, using [3H]-spiperone as radioligand; format: cell-based; details: read-out: Ki
[16] = molecular target: 5-hydroxytryptamine receptor 1B (Homo sapiens, UniProt P28222); assay: In vitro binding affinity against cloned mammalian 5-hydroxytryptamine 1D receptor beta expressed in CHO cells, by using [3H]5-HT as radioligand; format: cell-based
Outline: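 Membranes from CHO cells stably expressing the cloned receptor, made by mechanical disruption in ice-cold Tris/EDTA/EGTA pH 7.4 and differential centrifugation. [3H]serotonin at 1.7 nM in 50 mM Tris, 5 mM MgCl2, 0.1% ascorbic acid, pH 7.4. 11 drug concentrations in duplicate, 1 h at room temperature protected from light, then filtration. Excess serotonin defines nonspecific binding. One-site IC50 fit, Ki by Cheng-Prusoff.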

[17] = test system: Rattus norvegicus; assay: The compound was tested in vivo for biochemical effect against the changes in different brain area levels of DOPA in reserpinized rat limbic system at dose 12.5 uM/kg; Partial effect; format: functional, organism-based; outline: as §2
[18] = test system: Rattus norvegicus; assay: The compound was tested in vivo for biochemical effect against the changes in different brain area levels of DOPA in reserpinized rat corpus striatum at dose 12.5 uM/kg; Partial effect; format: functional, organism-based; outline: as §2
[19] = molecular target: D(3) dopamine receptor (Rattus norvegicus) (UniProt P19020); assay: The compound was tested in vitro for binding affinity against cloned mammalian Dopamine receptor D3 expressed in CHO cells by, using [3H]-spiperone as radioligand; format: cell-based; details: concentration not given here
Outline: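 Cloned D3 receptor came from CHO cell membranes (20-60 μg protein). These were incubated 1 h at room temperature with [3H]spiperone (123 Ci/mmol, 0.5 nM) in 20 mM HEPES, 10 mM MgCl2, 150 mM NaCl, 1 mM EDTA, pH 7.4. Excess haloperidol defined nonspecific binding. There were 11 concentrations in duplicate. After filtration and scintillation counting, IC50 came from a one-site competition fit and Ki from Cheng-Prusoff.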

[20] = test system: Rattus norvegicus; assay: The compound was tested in vivo for biochemical effect against the changes in different brain area levels of DOPA in reserpinized rat hemispheres (mainly cortex)at dose 50 uM/kg; Inactive; format: functional, organism-based
[21] = test system: Rattus norvegicus; assay: The compound was tested in vivo for biochemical effect against the changes in different brain area levels of DOPA in reserpinized rat limbic system at dose 50 uM/kg; Inactive; format: functional, organism-based
[22] = molecular target: 5-hydroxytryptamine receptor 1D (Homo sapiens, UniProt P28221); assay: In vitro binding affinity against cloned mammalian 5-hydroxytryptamine 1D receptor alpha expressed in CHO cells, by using [3H]5-HT as radioligand; format: cell-based
Outline: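 Competition binding on CHO-cell membranes (20-60 μg protein) in 50 mM Tris, 5 mM MgCl2, 0.1% ascorbic acid, pH 7.4. Nonspecific binding defined with excess serotonin. 11 drug concentrations, each in duplicate. Incubated 1 h at room temperature, protected from light, then filtered and scintillation counted. IC50 taken from a one-site fit; Ki by Cheng-Prusoff.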

[23] = test system: Rattus norvegicus; assay: The compound was tested in vivo for biochemical effect against the changes in different brain area levels of DOPA in reserpinized rat hemispheres (mainly cortex); inactive at the highest dose tested (3.1); format: functional, organism-based; outline: as §2

Chain of 5-hydroxytryptamine receptor 1B (P28222 whole entry): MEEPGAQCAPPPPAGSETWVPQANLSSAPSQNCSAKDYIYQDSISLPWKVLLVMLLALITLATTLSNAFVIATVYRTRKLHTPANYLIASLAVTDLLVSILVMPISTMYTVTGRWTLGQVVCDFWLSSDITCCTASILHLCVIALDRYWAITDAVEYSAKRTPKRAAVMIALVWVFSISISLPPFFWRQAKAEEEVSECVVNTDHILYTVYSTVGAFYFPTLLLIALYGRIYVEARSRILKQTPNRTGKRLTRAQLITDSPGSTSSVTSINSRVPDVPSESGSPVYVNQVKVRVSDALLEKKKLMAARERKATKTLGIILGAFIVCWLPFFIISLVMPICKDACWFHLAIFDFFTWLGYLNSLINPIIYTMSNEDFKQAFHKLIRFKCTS
Chain of D(2) dopamine receptor (P61169 whole entry): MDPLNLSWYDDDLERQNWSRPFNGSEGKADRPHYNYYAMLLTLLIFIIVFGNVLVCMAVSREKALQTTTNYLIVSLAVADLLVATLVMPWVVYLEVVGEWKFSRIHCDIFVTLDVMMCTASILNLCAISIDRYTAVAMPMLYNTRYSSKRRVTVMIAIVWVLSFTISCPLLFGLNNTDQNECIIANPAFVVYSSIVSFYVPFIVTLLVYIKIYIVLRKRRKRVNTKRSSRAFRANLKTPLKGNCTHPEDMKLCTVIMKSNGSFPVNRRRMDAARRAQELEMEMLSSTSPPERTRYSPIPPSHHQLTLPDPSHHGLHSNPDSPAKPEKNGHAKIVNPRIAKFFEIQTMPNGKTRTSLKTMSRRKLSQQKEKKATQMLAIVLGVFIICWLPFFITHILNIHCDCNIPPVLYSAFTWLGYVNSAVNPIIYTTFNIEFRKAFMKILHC
Chain of D(3) dopamine receptor (P19020 whole entry): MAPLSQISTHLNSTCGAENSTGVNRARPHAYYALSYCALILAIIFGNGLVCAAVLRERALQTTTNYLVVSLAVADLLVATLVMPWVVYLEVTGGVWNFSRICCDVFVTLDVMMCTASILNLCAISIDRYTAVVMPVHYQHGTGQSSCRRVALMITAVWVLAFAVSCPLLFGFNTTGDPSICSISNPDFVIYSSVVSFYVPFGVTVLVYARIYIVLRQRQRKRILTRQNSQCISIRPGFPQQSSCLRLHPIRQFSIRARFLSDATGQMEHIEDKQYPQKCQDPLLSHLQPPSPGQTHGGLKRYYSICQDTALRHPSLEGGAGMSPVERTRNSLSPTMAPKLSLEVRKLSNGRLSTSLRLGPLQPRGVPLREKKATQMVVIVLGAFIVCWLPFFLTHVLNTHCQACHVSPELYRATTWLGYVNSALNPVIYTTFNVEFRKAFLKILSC
Chain of D(3) dopamine receptor (Rattus norvegicus) (P19020 whole entry): as above
Chain of 5-hydroxytryptamine receptor 1D (P28221 whole entry): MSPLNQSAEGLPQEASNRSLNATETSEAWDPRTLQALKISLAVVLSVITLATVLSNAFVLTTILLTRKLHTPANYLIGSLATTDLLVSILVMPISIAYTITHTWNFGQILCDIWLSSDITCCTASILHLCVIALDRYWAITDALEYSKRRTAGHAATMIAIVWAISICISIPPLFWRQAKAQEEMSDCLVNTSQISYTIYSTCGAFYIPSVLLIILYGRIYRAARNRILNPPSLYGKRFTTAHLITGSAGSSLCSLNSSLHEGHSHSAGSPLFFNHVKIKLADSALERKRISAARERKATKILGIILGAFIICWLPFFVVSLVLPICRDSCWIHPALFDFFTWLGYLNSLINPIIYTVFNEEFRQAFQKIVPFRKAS

| Compound | ED50 [1] | ED50 [2] | ED50 [4] | ED50 [5] | Ki ([6]; read-out: Ki) | Ki [15] | Ki [16] | also measured |
| --- | --- | --- | --- | --- | --- | --- | --- | --- |
| CN(C)[C@H]1CCc2ccc3[nH]cc(C=O)c3c2C1 | 12.1 µmol/kg | inactive | 13.1 µmol/kg | 15.3 µmol/kg | 250 nM |  |  | ED50 [3]: inactive; ED50 [7]: inactive |
| CCCN(CCC)CC1CCc2ccc3[nH]cc(C=O)c3c2C1 (stereo unspecified) |  |  |  |  |  |  |  | ED50 [8]: inactive; ED50 [9]: Weak activity; ED50 [10]: Weak activity; ED50 [11]: inactive; Ki ([6]; cho): Not Active; ED50 [12]: inactive; ED50 [13]: Weak activity |
| CN(C)[C@@H]1CCc2ccc3[nH]cc(C=O)c3c2C1 | 0.95 µmol/kg |  | 2.9 µmol/kg | 0.56 µmol/kg | 13 nM | 265 nM | 20 nM | ED50 [14]: inactive; ED50 [17]: Weak activity; ED50 [18]: Weak activity |
| CN(C)[C@H]1CCc2ccc3[nH]ccc3c2C1 |  |  |  |  |  |  | 1690 nM | inhibition [19]: < 45% |
| CCCN(CCCOc1cccc(Cl)c1)C1CCc2ccc3[nH]cc(C=O)c3c2C1 (stereo unspecified) | 4.01 µmol/kg | inactive | 4.79 µmol/kg | 5.12 µmol/kg | 28 nM | 159 nM | 187 nM | ED50 [20]: inactive; ED50 [21]: inactive; Ki [22]: 5.1 nM |
| CCCN(CCC)[C@@H]1CCc2ccc3[nH]ccc3c2C1 |  |  |  |  |  |  |  | ED50 [23]: inactive |

Reference: ChEMBL document CHEMBL1128739, “Structure-activity relationships in the 8-amino-6,7,8,9-tetrahydro-3H-benz[e]indole ring system. 2. Effects of 8-amino nitrogen substitution on serotonin receptor binding and pharmacology” (J Med Chem, 1995)
